Measurements reported in ChEMBL document CHEMBL2146409, “Phenethyl nicotinamides, a novel class of Na(V)1.7 channel blockers: structure and activity relationship” (Bioorg Med Chem Lett, 2012).

Columns and labels:
[1] = Volume of distribution at steady state in rat at 3 umol/kg, iv; type: ADME, organism-based; details: in vivo, read-out: Vdss
How it was run: (§1)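 Fasted male Sprague-Dawley rats given a single intravenous dose of 3 μmol/kg. Three animals per administration per compound; plasma PK parameters derived.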

[2] = Half life in rat at 3 umol/kg, iv; type: ADME, organism-based; details: in vivo; how it was run: as §1
Liver microsomes [3] = test: Metabolic stability in human liver microsomes by glutathione trapping assay; type: ADME, Microsome
[4] = Tmax in rat at 10 umol/kg, po; type: ADME, organism-based; details: in vivo
How it was run: (§2)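 Fasted male Sprague-Dawley rats dosed per orally at 10 µmol/kg. Three animals per administration per compound; plasma exposure and PK parameters derived.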

Rattus norvegicus [5] = test: Dose normalised AUC in rat at 10 umol/kg, po; type: ADME, organism-based; details: in vivo; how it was run: as §2
[6] = Half life in rat at 10 umol/kg, po; type: ADME, organism-based; details: in vivo; how it was run: as §2
[7] = Oral bioavailability in rat at 10 umol/kg; type: ADME, organism-based; details: in vivo; how it was run: as §2
Rattus norvegicus [8] = test: Dose normalized AUC in rat at 3 umol/kg, iv; type: ADME, organism-based; details: in vivo; how it was run: as §1
[9] = Cmax in rat at 10 umol/kg, po; type: ADME, organism-based; set-up: dose 10 umol/kg, route oral; details: in vivo; how it was run: as §2
[10] = Clearance in rat at 3 umol/kg, iv; type: ADME, organism-based; details: in vivo; how it was run: as §1
Liver microsomes [11] = test: Intrinsic clearance in human liver microsomes; type: ADME, Microsome
Liver microsomes [12] = test: Intrinsic clearance in rat liver microsomes; type: ADME, Microsome
[13] = Oral bioavailability in rat in presence of 1-aminobenzotriazole; details: in vivo

| SMILES | Stability (Liver microsomes [3]) | CLH (Liver microsomes [11]) [µL/min/µg] | CLH (Liver microsomes [12]) [µL/min/µg] | other results |
| --- | --- | --- | --- | --- |
| COc1ncc(-c2cccc3c2C[C@H](NC(=O)c2ccc(OCCC(F)(F)F)nc2)CO3)cn1 | Stable | – | – | Vd [1]: 7.2 L/kg; half-life [2]: 6.4 h; Tmax [4]: 4.8 h; AUC/dose (Rattus norvegicus [5]): 0.32 kg·h/L; half-life [6]: 7.6 h; bioavailability [7]: 26%; AUC/dose (Rattus norvegicus [8]): 1.2 kg·h/L; Cmax [9]: 230 nM; clearance [10]: 14 mL/min/kg |
| COc1cnc(-c2ccc(Cl)cc2CCNC(=O)c2ccc(COCC(F)(F)F)nc2)cn1 | – | 72 | – | – |
| COc1ncc(-c2ccccc2CCNC(=O)c2ccc(OCCC(F)(F)F)nc2)cn1 | – | 17 | > 500 | – |
| COc1cnc(-c2ccccc2CCNC(=O)c2ccc(OCCC(F)(F)F)nc2)cn1 | Unstable | 124 | 129 | – |
| O=C(NCCc1ccccc1-c1cnc(OC(F)F)cn1)c1ccc(OCCC(F)(F)F)nc1 | – | 210 | 270 | – |
| O=C(NCCc1ccccc1-c1cccnc1)c1ccc(OCCC(F)(F)F)nc1 | Unstable | 160 | > 500 | – |
| Cc1ncc(-c2ccccc2CCNC(=O)c2ccc(OCCC(F)(F)F)nc2)cn1 | Unstable | 11 | > 500 | – |
| O=C(NCCc1ccccc1-c1ccc(CO)nc1)c1ccc(OCCC(F)(F)F)nc1 | – | 10 | 130 | – |
| Cc1ncc(-c2ccccc2CCNC(=O)c2ccc(COCC(F)(F)F)nc2)cn1 | Unstable | < 10 | < 10 | – |
| Cc1ncc(-c2ccccc2CCNC(=O)c2ccc(OCCOCC(F)(F)F)nc2)cn1 | – | 23 | < 10 | – |
| Cc1ncc(-c2ccccc2CCNC(=O)c2ccc(C(=O)NCCCC(F)(F)F)nc2)cn1 | Unstable | 11 | < 10 | – |
| Cc1ncc(-c2ccccc2CCNC(=O)c2ccc(CNCCC(F)(F)F)nc2)cn1 | – | 15 | < 10 | – |
| COc1ncc(-c2cccc(C)c2CCNC(=O)c2ccc(OCCC(F)(F)F)nc2)cn1 | Stable | 65 | 32 | Vd [1]: 2.4 L/kg; half-life [2]: 0.98 h; Tmax [4]: 0.25 h; AUC/dose (Rattus norvegicus [5]): 0.002 kg·h/L; half-life [6]: 2.4 h; bioavailability [7]: 0.6%; AUC/dose (Rattus norvegicus [8]): 0.33 kg·h/L; Cmax [9]: 20 nM; clearance [10]: 50 mL/min/kg |
| COc1ncc(-c2cccc(F)c2CCNC(=O)c2ccc(OCCC(F)(F)F)nc2)cn1 | Unstable | < 10 | 13 | – |
| COc1ncc(-c2cccc(Cl)c2CCNC(=O)c2ccc(OCCC(F)(F)F)nc2)cn1 | Unstable | 17 | < 10 | – |
| COc1ncc(-c2cccc(OC)c2CCNC(=O)c2ccc(OCCC(F)(F)F)nc2)cn1 | – | 45 | 17 | – |
| COc1ccc(CCNC(=O)c2ccc(OCCC(F)(F)F)nc2)c(-c2cnc(OC)nc2)c1 | – | 40 | 150 | – |

| SMILES | Stability (Liver microsomes [3]) | CLH (Liver microsomes [11]) [µL/min/µg] | CLH (Liver microsomes [12]) [µL/min/µg] | other results |
| --- | --- | --- | --- | --- |
| COc1ncc(-c2cccc(C#N)c2CCNC(=O)c2ccc(OCCC(F)(F)F)nc2)cn1 | Stable | < 10 | 24 | – |
| COc1ncc(-c2ccccc2C(F)(F)CNC(=O)c2ccc(COCC(F)(F)F)nc2)cn1 | Stable | < 10 | 13 | Vd [1]: 1.4 L/kg; half-life [2]: 2 h; Tmax [4]: 0.75 h; AUC/dose (Rattus norvegicus [5]): 0.24 kg·h/L; half-life [6]: 2.4 h; bioavailability [7]: 34%; AUC/dose (Rattus norvegicus [8]): 0.71 kg·h/L; Cmax [9]: 840 nM; clearance [10]: 23 mL/min/kg |
| COc1ncc(-c2cccc(OC(F)F)c2CCNC(=O)c2ccc(OCCC(F)(F)F)nc2)cn1 | – | < 10 | 190 | – |
| COc1ncc(-c2c(C)ccc(F)c2CCNC(=O)c2ccc(OCCC(F)(F)F)nc2)cn1 | – | 100 | 230 | – |
| COc1ncc(-c2c(C)ccc(F)c2CCNC(=O)c2ccc(OCC(F)(F)F)nc2)cn1 | Stable | 74 | 35 | – |
| COc1cnc(-c2c(C)ccc(F)c2CCNC(=O)c2ccc(COCC(F)(F)F)nc2)cn1 | Unstable | 61 | 88 | Vd [1]: 1.5 L/kg; half-life [2]: 0.9 h; Tmax [4]: 1.5 h; AUC/dose (Rattus norvegicus [5]): 0.03 kg·h/L; half-life [6]: 3.6 h; bioavailability [7]: 4%; AUC/dose (Rattus norvegicus [8]): 0.91 kg·h/L; Cmax [9]: 530 nM; clearance [10]: 19 mL/min/kg |
| COc1cnc(-c2c(F)ccc(F)c2CCNC(=O)c2ccc(COCC(F)(F)F)nc2)cn1 | Stable | 44 | 45 | Vd [1]: 0.85 L/kg; half-life [2]: 0.9 h; Tmax [4]: 0.67 h; AUC/dose (Rattus norvegicus [5]): 0.06 kg·h/L; half-life [6]: 3 h; bioavailability [7]: 5%; AUC/dose (Rattus norvegicus [8]): 1.3 kg·h/L; Cmax [9]: 160 nM; clearance [10]: 13 mL/min/kg |
| Cc1cnc(-c2c(F)ccc(F)c2CCNC(=O)c2ccc(COCC(F)(F)F)nc2)cn1 | Stable | 21 | < 10 | Vd [1]: 1.74 L/kg; half-life [2]: 5.9 h; Tmax [4]: 0.5 h; AUC/dose (Rattus norvegicus [5]): 0.05 kg·h/L; half-life [6]: 2.3 h; bioavailability [7]: 7%; bioavailability [13]: 40%; AUC/dose (Rattus norvegicus [8]): 0.68 kg·h/L; Cmax [9]: 250 nM; clearance [10]: 24.6 mL/min/kg |
| COc1cnc(-c2c(OC)ccc(F)c2CCNC(=O)c2ccc(COCC(F)(F)F)nc2)cn1 | – | 46 | 67 | – |
| COc1ncc(-c2cccnc2CCNC(=O)c2ccc(OCCC(F)(F)F)nc2)cn1 | Stable | < 10 | < 10 | – |
| COc1ncc(-c2ccc(C)nc2CCNC(=O)c2ccc(OCCC(F)(F)F)nc2)cn1 | Stable | < 10 | < 10 | – |
| COc1ncc(-c2cc(C)cnc2CCNC(=O)c2ccc(COCC(F)(F)F)nc2)cn1 | – | < 10 | < 10 | – |
| COc1ncc(-c2cccnc2C(C)CNC(=O)c2ccc(OCCC(F)(F)F)nc2)cn1 (stereo unspecified) | – | < 10 | < 10 | – |
| COc1ncc(-c2cccnc2C(F)(F)CNC(=O)c2ccc(OCCC(F)(F)F)nc2)cn1 | – | < 10 | < 10 | – |
| COc1cnc(-c2ccccc2C(F)(F)CNC(=O)c2ccc(COCC(F)(F)F)nc2)cn1 | Stable | < 10 | 16 | Vd [1]: 0.72 L/kg; half-life [2]: 1.2 h; Tmax [4]: 0.33 h; AUC/dose (Rattus norvegicus [5]): 0.41 kg·h/L; half-life [6]: 2.8 h; bioavailability [7]: 27%; AUC/dose (Rattus norvegicus [8]): 1.5 kg·h/L; Cmax [9]: 1400 nM; clearance [10]: 11 mL/min/kg |
| COc1cnc(-c2cccc(F)c2C(F)(F)CNC(=O)c2ccc(COCC(F)(F)F)nc2)cn1 | Stable | < 10 | 24 | – |
